Source: ChEMBL document CHEMBL1157038, “Synthesis and in vitro microbiological evaluation of an array of biolabile 2-morpholino-N-(4,6-diarylpyrimidin-2-yl)acetamides” (2010)
Converted amounts (≈) assume the structure as drawn.

What was measured:
Assay type in all cases: functional
[1] = tested on: Staphylococcus aureus; assay: Antibacterial activity against Staphylococcus aureus after 24 hrs by twofold serial dilution method
How it was run: (§1)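 Compounds dissolved in DMSO as 1 mg/mL stock. Seeded nutrient broth prepared from 24 h nutrient agar cultures, adjusted by plate count. Final inoculum 10⁵ cfu/mL at pH 7.4. First dilution was 0.4 mL stock in 1.6 mL seeded broth, then serial twofold through six dilutions. Seeded-broth-only tubes served as controls. Incubated at 37 °C; MIC read visually at 24 h.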

[2] = tested on: Vibrio cholerae; assay: Antibacterial activity against Vibrio cholerae after 24 hrs by twofold serial dilution method
[3] = tested on: Escherichia coli; assay: Antibacterial activity against Escherichia coli after 24 hrs by twofold serial dilution method; how it was run: as §1
[4] = tested on: Klebsiella pneumoniae; assay: Antibacterial activity against Klebsiella pneumoniae after 24 hrs by twofold serial dilution method; how it was run: as §1
[5] = tested on: Pseudomonas; assay: Antibacterial activity against Pseudomonas after 24 hrs by twofold serial dilution method; how it was run: as §1
[6] = tested on: Aspergillus flavus; assay: Antifungal activity against Aspergillus flavus after 1 to 7 days by twofold serial dilution method
How it was run: (§2)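 Test compounds were made as 1 mg/mL DMSO stocks. Spores from 1–7 day Sabouraud agar slants were suspended in Sabouraud dextrose broth at pH 5.6. Final inoculum 1.1–1.5×10² cfu/mL. First dilution was 0.4 mL stock plus 1.6 mL seeded broth, followed by six twofold serial dilutions. Controls held seeded broth only. Incubated at 28 °C; MIC read visually after 72–96 h.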

[7] = tested on: Mucor; assay: Antifungal activity against Mucor after 1 to 7 days by twofold serial dilution method; how it was run: as §2
[8] = tested on: Rhizopus; assay: Antifungal activity against Rhizopus after 1 to 7 days by twofold serial dilution method; how it was run: as §2
[9] = tested on: Nannizzia gypsea; assay: Antifungal activity against Microsporum gypseum after 1 to 7 days by twofold serial dilution method; how it was run: as §2

SMILES	MIC [1] [µg/mL]	MIC [2] [µg/mL]	MIC [3] [µg/mL]	MIC [4] [µg/mL]	MIC [5] [µg/mL]	MIC [6] [µg/mL]	MIC [7] [µg/mL]	MIC [8] [µg/mL]	MIC [9] [µg/mL]
O=C(CN1CCOCC1)Nc1nc(-c2ccccc2)cc(-c2ccccc2)n1	200 (≈ 534 µM)	200 (≈ 534 µM)	200 (≈ 534 µM)	50 (≈ 134 µM)	100 (≈ 267 µM)	200 (≈ 534 µM)	100 (≈ 267 µM)	100 (≈ 267 µM)	200 (≈ 534 µM)
COc1ccc(-c2cc(-c3ccc(C)cc3)nc(NC(=O)CN3CCOCC3)n2)cc1	100 (≈ 239 µM)	12.5 (≈ 29.9 µM)	200 (≈ 478 µM)	50 (≈ 119 µM)	50 (≈ 119 µM)	100 (≈ 239 µM)	50 (≈ 119 µM)	12.5 (≈ 29.9 µM)	50 (≈ 119 µM)
O=C(CN1CCOCC1)Nc1nc(-c2ccccc2)cc(-c2ccc(F)cc2)n1	200 (≈ 510 µM)	50 (≈ 127 µM)	50 (≈ 127 µM)	6.25 (≈ 15.9 µM)	100 (≈ 255 µM)	6.25 (≈ 15.9 µM)	50 (≈ 127 µM)	100 (≈ 255 µM)	200 (≈ 510 µM)
Cc1ccc(-c2cc(-c3ccccc3)nc(NC(=O)CN3CCOCC3)n2)cc1	50 (≈ 129 µM)	100 (≈ 257 µM)	50 (≈ 129 µM)	100 (≈ 257 µM)	50 (≈ 129 µM)	100 (≈ 257 µM)	50 (≈ 129 µM)	50 (≈ 129 µM)	50 (≈ 129 µM)
OC(Cn1cncn1)(Cn1cncn1)c1ccc(F)cc1F [FLUCONAZOLE]	–	–	–	–	–	50 (≈ 163 µM)	25 (≈ 81.6 µM)	25 (≈ 81.6 µM)	25 (≈ 81.6 µM)
Cc1ccc(-c2cc(-c3ccc(F)cc3)nc(NC(=O)CN3CCOCC3)n2)cc1	12.5 (≈ 30.8 µM)	12.5 (≈ 30.8 µM)	50 (≈ 123 µM)	50 (≈ 123 µM)	100 (≈ 246 µM)	200 (≈ 492 µM)	100 (≈ 246 µM)	50 (≈ 123 µM)	12.5 (≈ 30.8 µM)
COc1ccc(-c2cc(-c3ccc(F)cc3)nc(NC(=O)CN3CCOCC3)n2)cc1	200 (≈ 473 µM)	100 (≈ 237 µM)	50 (≈ 118 µM)	100 (≈ 237 µM)	6.25 (≈ 14.8 µM)	6.25 (≈ 14.8 µM)	6.25 (≈ 14.8 µM)	200 (≈ 473 µM)	100 (≈ 237 µM)
COc1ccc(-c2cc(-c3ccccc3)nc(NC(=O)CN3CCOCC3)n2)cc1	50 (≈ 124 µM)	100 (≈ 247 µM)	200 (≈ 494 µM)	100 (≈ 247 µM)	50 (≈ 124 µM)	100 (≈ 247 µM)	200 (≈ 494 µM)	100 (≈ 247 µM)	100 (≈ 247 µM)
O=C(CN1CCOCC1)Nc1nc(-c2ccc(F)cc2)cc(-c2ccc(F)cc2)n1	100 (≈ 244 µM)	50 (≈ 122 µM)	6.25 (≈ 15.2 µM)	50 (≈ 122 µM)	6.25 (≈ 15.2 µM)	12.5 (≈ 30.5 µM)	6.25 (≈ 15.2 µM)	6.25 (≈ 15.2 µM)	100 (≈ 244 µM)
O=C(O)c1cn(C2CC2)c2cc(N3CCNCC3)c(F)cc2c1=O [CIPROFLOXACIN]	–	50 (≈ 151 µM)	25 (≈ 75.4 µM)	–	25 (≈ 75.4 µM)	–	–	–	–
